The results in this text go back to paper PMC5771089 (Theranostics, 2018).

For data set [1], the target named is biotinylated BSA (serum albumin) (Bos taurus, UniProt P02769). As to the kind of experiment: Kinetic binding assay by biolayer interferometry. Also on record: species or system bovine. The essentials:
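Biolayer interferometry on streptavidin biosensors. Steps: PBS baseline 60 s; biotin-BSA load (1 µg/mL) 600 s; PBS 60 s; biocytin quench (1 µg/mL) 180 s; PBS 60 s; test compound association 600 s; dissociation 600 s. Nonspecific signal subtracted, taken from BSA-loaded sensor in buffer alone and blank sensor with analyte.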

Data set [2] has as its system HCT116/SSTR2 (SSTR2+) and HCT116 (SSTR2-) cells. Briefly: Cell uptake/internalization. The data set is classed as cell-based, human. The essentials:
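HCT116/SSTR2 (transfected) and parental HCT116 cells grown in McCoy's 5A with 10% FBS at 37 °C, 5% CO2. 10^5 cells/well plated 24 h ahead, PBS-washed, then given 18.5 KBq/well 86Y-labelled tracer in 0.5 mL medium with 1% (w/v) HSA. At each time point: PBS wash, then 0.1 M NaOH lysis. For internalized fraction, surface tracer stripped first with 1 min glycine 50 mM/NaCl 100 mM, pH 2.8. Gamma-counted as % of added activity; triplicates; blocking at 24 h.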

For data set [3], the system named is HCT116/SSTR2 tumor xenografts. Briefly: In vivo PET in HCT116/SSTR2 xenografts. More on the design: species or system mouse.

pKd: −log10 of the molar value.

biotinylated BSA (serum albumin), sequence (P02769 25-607): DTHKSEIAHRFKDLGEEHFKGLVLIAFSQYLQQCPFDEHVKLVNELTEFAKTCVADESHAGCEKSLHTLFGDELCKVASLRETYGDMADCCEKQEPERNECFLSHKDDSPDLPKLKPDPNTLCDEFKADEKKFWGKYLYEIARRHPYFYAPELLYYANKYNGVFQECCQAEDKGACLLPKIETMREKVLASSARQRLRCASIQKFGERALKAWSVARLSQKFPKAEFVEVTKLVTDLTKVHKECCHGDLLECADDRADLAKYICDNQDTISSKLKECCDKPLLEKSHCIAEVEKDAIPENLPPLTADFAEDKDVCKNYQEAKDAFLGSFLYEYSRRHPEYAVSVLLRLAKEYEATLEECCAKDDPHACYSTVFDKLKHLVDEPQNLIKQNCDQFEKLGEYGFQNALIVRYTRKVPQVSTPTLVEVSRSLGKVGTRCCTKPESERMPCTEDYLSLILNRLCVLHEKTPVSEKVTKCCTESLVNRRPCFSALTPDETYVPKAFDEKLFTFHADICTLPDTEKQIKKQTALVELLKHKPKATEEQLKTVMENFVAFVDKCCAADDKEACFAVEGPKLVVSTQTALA

For the compound `Cc1cc(-c2ccc(NC(=O)[C@H](CCCCNC(=O)CCN3C(=O)CC(SCC(=O)N[C@H](Cc4ccccc4)C(=O)N[C@H]4CSSC[C@@H](C(=O)N[C@H](C(=O)O)[C@@H](C)O)NC(=O)[C@H]([C@@H](C)O)NC(=O)[C@H](CCCCN)NC(=O)[C@@H](Cc5c[nH]c6ccccc56)NC(=O)[C@H](Cc5ccc(O)cc5)NC4=O)C3=O)NC(=O)CN3CCN(CC(=O)O)CCN(CC(=O)O)CCN(CC(=O)O)CC3)c(C)c2)ccc1N=Nc1ccc2c(S(=O)(=O)O)cc(S(=O)(=O)O)c(N)c2c1O` (stereo partly drawn) [EB-TATE], the negative-log Kd (pKd) in data set [1] is 5.32.

Take `Cc1cc(-c2ccc(NC(=O)[C@H](CCCCNC(=O)CCN3C(=O)CC(SCC(=O)N[C@H](Cc4ccccc4)C(=O)N[C@H]4CSSC[C@@H](C(=O)N[C@H](C(=O)O)[C@@H](C)O)NC(=O)[C@H]([C@@H](C)O)NC(=O)[C@H](CCCCN)NC(=O)[C@@H](Cc5c[nH]c6ccccc56)NC(=O)[C@H](Cc5ccc(O)cc5)NC4=O)C3=O)NC(=O)CN3CCN(CC(=O)O)CCN(CC(=O)O)CCN(CC(=O)O)CC3)c(C)c2)ccc1N=Nc1ccc2c(S(=O)(=O)O)cc(S(=O)(=O)O)c(N)c2c1O` (stereo partly drawn) [^86Y-EB-TATE, metal not drawn]: the “Cell uptake (percent of added radioactivity)” value in data set [2] (HCT116/SSTR2 cells, 24 h, 18.5 KBq/well, medium with 1% (w/v) HSA, triplicate) is on record as 12.05±0.67%. In addition, the “Uptake/internalization in SSTR2 positive vs SSTR2 negative cells” value in data set [2] (HCT116/SSTR2 vs HCT116, 1% HSA, p < 0.001) is “significantly higher”. Further, the “Amount retained in the blood compared to ^86Y-TATE” value in data set [3] (1 h p.i., PET quantification) was 4 fold. Moreover, the “Tumor exposure to the radioisotope (AUC) compared to ^86Y-TATE” value in data set [3] (AUC of tumor radioactivity over time, non-decay corrected data) is “approximately 6 fold”. For the same compound, the “Increase of half-life in the blood compared to ^86Y-TATE” value in data set [3] (PET quantification, i.v. 0.92 MBq (4 nmol)) is reported as 2 fold.
